Measured values taken from ChEMBL document CHEMBL1154537, “Synthesis and evaluation of pyrido-thieno-pyrimidines as potent and selective Cdc7 kinase inhibitors” (Bioorg Med Chem Lett, 2009).
Active and inactive are the calls of the source. No cut-off for these calls is given here.

Experiments:
[1] = target: T1, CDC7/DBF4 (Cell division cycle 7-related protein kinase/Activator of S phase kinase) (Homo sapiens, UniProt O00311); experiment: Inhibition of human recombinant Cdc7/Dbf4 by IMAP assay; type: protein-complex assay
T1 sequence (Q9UBU7 whole entry): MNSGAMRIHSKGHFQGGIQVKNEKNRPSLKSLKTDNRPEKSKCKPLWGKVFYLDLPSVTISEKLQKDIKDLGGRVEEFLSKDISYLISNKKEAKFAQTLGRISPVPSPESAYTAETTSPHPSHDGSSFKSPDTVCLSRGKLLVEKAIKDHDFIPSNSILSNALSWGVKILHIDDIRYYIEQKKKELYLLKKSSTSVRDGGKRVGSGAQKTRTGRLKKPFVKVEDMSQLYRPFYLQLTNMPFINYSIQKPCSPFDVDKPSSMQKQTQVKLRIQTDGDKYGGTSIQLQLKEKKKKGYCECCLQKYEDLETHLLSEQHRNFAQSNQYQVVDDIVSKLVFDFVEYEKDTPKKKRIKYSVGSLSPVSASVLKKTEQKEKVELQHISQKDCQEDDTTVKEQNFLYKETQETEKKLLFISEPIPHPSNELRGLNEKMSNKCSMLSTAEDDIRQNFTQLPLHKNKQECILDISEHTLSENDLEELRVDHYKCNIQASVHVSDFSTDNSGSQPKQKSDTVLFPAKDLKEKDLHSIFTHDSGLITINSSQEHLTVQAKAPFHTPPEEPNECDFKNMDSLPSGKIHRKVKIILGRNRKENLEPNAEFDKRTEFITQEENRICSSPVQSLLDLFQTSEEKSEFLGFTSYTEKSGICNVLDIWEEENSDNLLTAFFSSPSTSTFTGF
T1 sequence (O00311 whole entry): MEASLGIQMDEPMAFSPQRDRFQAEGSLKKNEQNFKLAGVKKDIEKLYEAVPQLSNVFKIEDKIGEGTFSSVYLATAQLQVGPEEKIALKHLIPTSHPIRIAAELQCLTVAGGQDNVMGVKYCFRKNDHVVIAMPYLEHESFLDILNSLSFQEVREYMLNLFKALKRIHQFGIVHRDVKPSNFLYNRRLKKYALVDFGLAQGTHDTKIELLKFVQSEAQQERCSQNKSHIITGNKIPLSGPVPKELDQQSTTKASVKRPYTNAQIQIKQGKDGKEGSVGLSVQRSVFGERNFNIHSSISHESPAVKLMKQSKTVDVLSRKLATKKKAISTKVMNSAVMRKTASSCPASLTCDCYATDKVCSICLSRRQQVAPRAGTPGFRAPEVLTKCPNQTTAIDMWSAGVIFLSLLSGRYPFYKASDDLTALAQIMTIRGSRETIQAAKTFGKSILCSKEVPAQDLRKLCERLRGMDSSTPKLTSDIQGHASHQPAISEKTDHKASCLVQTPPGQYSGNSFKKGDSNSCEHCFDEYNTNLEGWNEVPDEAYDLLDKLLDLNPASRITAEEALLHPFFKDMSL

[2] = Permeability in human Caco-2 cells; type: ADME, cell-based; settings: read-out: permeability
[3] = Solubility at pH 6.5; type: physicochemical; settings: buffer
[4] = target: T1, CDC7/DBF4 (Cell division cycle 7-related protein kinase/Activator of S phase kinase); experiment: Inhibition of human recombinant Cdc7/Dbf4 by HTRF assay
[5] = target: Cyclin-dependent kinase 1/cyclin B1 (Homo sapiens, UniProt P06493); experiment: Inhibition of human CDK1/Cyclin B by IMAP assay; type: protein-complex assay
Chain of Cyclin-dependent kinase 1/cyclin B1 (P06493 whole entry): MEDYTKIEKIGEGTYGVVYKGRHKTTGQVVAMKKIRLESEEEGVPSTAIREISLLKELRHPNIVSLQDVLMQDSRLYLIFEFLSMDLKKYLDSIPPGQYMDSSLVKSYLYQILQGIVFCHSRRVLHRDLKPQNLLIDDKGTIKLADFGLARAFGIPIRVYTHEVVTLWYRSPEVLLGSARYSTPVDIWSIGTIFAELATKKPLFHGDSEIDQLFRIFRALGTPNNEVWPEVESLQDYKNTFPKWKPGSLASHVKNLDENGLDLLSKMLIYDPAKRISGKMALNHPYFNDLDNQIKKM
Chain of Cyclin-dependent kinase 1/cyclin B1 (P14635 whole entry, further chain): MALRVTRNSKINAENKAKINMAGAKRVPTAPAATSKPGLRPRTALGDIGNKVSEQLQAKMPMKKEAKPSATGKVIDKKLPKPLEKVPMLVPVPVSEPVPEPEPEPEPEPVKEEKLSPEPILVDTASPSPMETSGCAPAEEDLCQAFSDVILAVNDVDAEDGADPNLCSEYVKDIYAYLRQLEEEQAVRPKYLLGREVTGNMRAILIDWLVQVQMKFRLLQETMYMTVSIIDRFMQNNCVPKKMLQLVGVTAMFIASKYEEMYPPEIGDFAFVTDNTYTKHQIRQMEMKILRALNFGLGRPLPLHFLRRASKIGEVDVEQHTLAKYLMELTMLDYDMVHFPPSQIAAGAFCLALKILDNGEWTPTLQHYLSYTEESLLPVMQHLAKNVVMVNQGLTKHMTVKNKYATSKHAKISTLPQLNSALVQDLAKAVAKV

[6] = target: Cyclin-dependent kinase 2 (Homo sapiens, UniProt P24941); experiment: Inhibition of human CDK2/Cyclin E by IMAP assay
[7] = Inhibition of human CDK4/Cyclin D by IMAP assay
[8] = target: RAC-alpha serine/threonine-protein kinase (Homo sapiens, UniProt P31749); experiment: Inhibition of human AKT by IMAP assay
Chain of RAC-alpha serine/threonine-protein kinase (P31749 whole entry): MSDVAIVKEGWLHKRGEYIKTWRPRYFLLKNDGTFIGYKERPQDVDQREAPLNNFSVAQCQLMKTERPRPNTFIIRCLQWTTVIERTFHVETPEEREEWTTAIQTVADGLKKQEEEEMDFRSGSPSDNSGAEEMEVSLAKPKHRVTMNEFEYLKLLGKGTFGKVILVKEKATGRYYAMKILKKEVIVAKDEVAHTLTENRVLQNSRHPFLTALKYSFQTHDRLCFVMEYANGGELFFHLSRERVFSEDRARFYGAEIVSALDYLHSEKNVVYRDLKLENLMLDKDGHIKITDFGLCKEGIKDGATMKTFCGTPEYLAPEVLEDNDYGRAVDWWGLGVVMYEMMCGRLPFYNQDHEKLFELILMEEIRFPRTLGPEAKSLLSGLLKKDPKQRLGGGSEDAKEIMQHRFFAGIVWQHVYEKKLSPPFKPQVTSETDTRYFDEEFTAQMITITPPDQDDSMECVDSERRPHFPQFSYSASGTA

[9] = Inhibition of human PKA by IMAP assay
[10] = target: Protein kinase C alpha type (Homo sapiens, UniProt P17252); experiment: Inhibition of human PKCalpha by IMAP assay
[11] = target: Protein kinase C delta type (Homo sapiens, UniProt Q05655); experiment: Inhibition of human PKCdelta by IMAP assay
Chain of Protein kinase C delta type (Q05655 whole entry): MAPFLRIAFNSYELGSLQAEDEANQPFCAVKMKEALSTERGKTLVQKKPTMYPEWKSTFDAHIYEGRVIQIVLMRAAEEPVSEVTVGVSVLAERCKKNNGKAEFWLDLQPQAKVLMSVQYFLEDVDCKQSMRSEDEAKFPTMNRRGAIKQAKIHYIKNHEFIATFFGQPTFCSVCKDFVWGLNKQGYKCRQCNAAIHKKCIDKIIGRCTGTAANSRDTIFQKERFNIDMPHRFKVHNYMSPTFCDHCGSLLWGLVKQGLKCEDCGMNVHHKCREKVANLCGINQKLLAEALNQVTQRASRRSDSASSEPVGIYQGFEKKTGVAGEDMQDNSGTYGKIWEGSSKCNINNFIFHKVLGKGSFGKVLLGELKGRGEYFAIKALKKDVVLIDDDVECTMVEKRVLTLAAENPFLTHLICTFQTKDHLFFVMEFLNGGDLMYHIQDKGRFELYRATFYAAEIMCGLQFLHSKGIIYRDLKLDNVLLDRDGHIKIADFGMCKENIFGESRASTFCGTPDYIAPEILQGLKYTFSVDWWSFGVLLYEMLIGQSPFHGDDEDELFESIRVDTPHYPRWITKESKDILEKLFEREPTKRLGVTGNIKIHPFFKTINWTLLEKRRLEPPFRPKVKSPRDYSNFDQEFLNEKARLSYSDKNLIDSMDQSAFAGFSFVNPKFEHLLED

[12] = target: Mitogen-activated protein kinase 1 (Homo sapiens, UniProt P28482); experiment: Inhibition of human ERK2 by IMAP assay
Chain of Mitogen-activated protein kinase 1 (P28482 whole entry): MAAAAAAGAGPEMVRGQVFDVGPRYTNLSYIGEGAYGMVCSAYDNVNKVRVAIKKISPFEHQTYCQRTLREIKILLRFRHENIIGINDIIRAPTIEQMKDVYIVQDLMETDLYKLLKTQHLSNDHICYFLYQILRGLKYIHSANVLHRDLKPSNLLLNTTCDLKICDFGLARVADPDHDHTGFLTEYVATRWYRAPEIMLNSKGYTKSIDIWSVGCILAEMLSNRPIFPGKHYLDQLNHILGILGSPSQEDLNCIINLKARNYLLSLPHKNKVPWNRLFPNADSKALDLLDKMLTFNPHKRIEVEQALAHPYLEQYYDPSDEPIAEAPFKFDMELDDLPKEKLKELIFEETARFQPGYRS

[13] = target: T2, Serine/threonine-protein kinase Sgk1 (Homo sapiens, UniProt O00141); experiment: Inhibition of human SGK by IMAP assay
T2 sequence (O00141 whole entry): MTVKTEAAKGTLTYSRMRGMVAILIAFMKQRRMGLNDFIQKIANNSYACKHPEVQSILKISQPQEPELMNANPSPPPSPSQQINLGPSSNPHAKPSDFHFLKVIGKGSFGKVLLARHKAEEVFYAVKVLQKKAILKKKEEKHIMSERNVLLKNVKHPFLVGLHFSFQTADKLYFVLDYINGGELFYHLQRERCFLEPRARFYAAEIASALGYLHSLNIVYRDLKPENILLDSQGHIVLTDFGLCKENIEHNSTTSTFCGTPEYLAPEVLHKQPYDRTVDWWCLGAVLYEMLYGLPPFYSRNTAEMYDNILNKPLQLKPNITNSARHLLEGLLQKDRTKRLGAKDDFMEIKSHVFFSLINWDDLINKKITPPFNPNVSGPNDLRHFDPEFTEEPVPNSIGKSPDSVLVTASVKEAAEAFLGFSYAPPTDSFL

[14] = target: Tyrosine-protein kinase Fyn (Homo sapiens, UniProt P06241); experiment: Inhibition of human Fyn by IMAP assay
Chain of Tyrosine-protein kinase Fyn (P06241 whole entry): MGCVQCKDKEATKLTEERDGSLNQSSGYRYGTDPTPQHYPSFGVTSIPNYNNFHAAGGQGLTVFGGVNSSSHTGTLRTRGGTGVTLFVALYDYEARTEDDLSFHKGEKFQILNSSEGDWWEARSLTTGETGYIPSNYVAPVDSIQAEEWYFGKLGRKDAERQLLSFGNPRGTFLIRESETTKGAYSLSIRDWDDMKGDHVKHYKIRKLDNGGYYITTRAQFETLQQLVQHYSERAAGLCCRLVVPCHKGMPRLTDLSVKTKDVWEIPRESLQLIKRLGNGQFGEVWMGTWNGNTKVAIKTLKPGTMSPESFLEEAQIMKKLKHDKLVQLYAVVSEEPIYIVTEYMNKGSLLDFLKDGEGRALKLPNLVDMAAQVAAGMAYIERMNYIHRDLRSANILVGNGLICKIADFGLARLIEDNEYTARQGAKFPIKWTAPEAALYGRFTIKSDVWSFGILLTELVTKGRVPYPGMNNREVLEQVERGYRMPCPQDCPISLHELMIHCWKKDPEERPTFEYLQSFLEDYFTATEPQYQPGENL

Ephrin type-B receptor 3 = target: T3, Ephrin type-B receptor 3 (Homo sapiens, UniProt P54753); experiment: Inhibition of human EphB3 by IMAP assay
T3 sequence (P54753 whole entry): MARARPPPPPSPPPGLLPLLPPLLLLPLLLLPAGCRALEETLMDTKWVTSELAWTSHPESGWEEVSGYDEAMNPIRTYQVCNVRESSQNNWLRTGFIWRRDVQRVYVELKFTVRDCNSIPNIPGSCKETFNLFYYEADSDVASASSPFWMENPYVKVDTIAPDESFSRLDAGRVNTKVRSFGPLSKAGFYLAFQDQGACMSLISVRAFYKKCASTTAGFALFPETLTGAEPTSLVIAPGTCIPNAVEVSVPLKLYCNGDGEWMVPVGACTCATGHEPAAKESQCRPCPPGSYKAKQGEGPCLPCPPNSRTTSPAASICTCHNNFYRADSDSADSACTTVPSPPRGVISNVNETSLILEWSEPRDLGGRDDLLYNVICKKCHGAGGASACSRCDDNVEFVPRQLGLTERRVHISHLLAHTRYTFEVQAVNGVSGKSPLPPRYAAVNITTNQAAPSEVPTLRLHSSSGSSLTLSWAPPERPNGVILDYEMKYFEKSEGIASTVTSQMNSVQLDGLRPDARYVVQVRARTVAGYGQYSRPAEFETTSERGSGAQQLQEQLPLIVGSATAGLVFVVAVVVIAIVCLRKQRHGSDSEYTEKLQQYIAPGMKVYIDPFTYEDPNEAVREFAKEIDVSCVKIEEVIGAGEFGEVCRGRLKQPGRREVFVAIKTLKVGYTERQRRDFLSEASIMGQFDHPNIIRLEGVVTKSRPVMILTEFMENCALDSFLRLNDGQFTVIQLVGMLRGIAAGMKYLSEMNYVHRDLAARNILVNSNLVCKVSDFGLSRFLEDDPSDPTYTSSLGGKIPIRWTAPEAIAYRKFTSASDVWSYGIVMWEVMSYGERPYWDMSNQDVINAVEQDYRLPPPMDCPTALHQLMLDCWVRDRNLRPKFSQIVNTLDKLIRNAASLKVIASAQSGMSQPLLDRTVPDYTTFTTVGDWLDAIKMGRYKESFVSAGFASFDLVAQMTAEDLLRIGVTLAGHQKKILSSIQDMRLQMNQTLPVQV

[15] = target: CDC7/DBF4 (Cell division cycle 7-related protein kinase/Activator of S phase kinase) (Homo sapiens) (UniProt Q9UBU7+O00311); experiment: Inhibition of Cdc7/Dbf4-mediated MCM2 phosphorylation in human HCT116 cells assessed as decrease in faster migration of protein at 20 uM after 18 hrs by Western blot analysis; type: cell-based; settings: HCT-116
Chain of CDC7/DBF4 (Cell division cycle 7-related protein kinase/Activator of S phase kinase) (Homo sapiens) (O00311 whole entry, looked up): as the sequence (O00311 whole entry) above
Chain of CDC7/DBF4 (Cell division cycle 7-related protein kinase/Activator of S phase kinase) (Homo sapiens) (Q9UBU7 whole entry, looked up): as the sequence (Q9UBU7 whole entry) above
Method in brief: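 HCT116 cells were arrested with 100 nM nocodazole for 16 h and mitotic cells were collected by shake-off and washed. The resulting G1 cells were incubated with 20 µM compound or DMSO for 18 h. MCM2 and phospho-MCM2 were read by Western blot.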

HCT-116 = experiment: Cytotoxicity against human HCT116 cells MTT assay; type: functional, cell-based
Method in brief: (§1)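 MTT viability assay on human colon cancer cell lines exposed in vitro across a compound concentration range. IC50 was taken from the dose-response.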

RKO = experiment: Cytotoxicity against human RKO cells MTT assay; type: functional, cell-based; method in brief: as §1
SW480 = experiment: Cytotoxicity against human SW480 cells MTT assay; type: functional, cell-based; method in brief: as §1

Row | Compound | Ki [1] | Papp [2] | solubility [3] | IC50 [4] | further results
1 | Nc1ncnc2c1sc1ncc(-c3ccccc3)cc12 | 0.9 µM | > 20 ×10⁻⁶ cm/s | < 30 µg/mL | 9 µM | 
2 | Cc1cc(C)c2c(n1)sc1c(N(C)C)ncnc12 | > 3 µM | > 20 ×10⁻⁶ cm/s | < 30 µg/mL | > 30 µM | 
3 | Nc1ncnc2c1sc1nc(C3CC3)cc(C(F)(F)F)c12 | 0.4 µM | > 20 ×10⁻⁶ cm/s | < 30 µg/mL | 4 µM | 
4 | CNc1ncnc2c1sc1nc(C)cc(C)c12 | > 3 µM | > 20 ×10⁻⁶ cm/s | < 30 µg/mL | > 30 µM | 
5 | Nc1ncnc2c1sc1ncccc12 | 1.2 µM | > 20 ×10⁻⁶ cm/s | < 30 µg/mL | 12 µM | 
6 | Cc1nc2sc3c(N)ncnc3c2c(C)c1Cc1ccccc1 | 0.2 µM | > 20 ×10⁻⁶ cm/s | < 30 µg/mL | 2 µM | 
7 | Cc1cc(C)c2c(n1)sc1c(N)ncnc12 |  | > 20 ×10⁻⁶ cm/s | < 30 µg/mL |  | 
8 | Cc1cc(C)c2c(n1)sc1c(Nc3ccccc3)ncnc12 | > 3 µM | > 20 ×10⁻⁶ cm/s | < 30 µg/mL | > 30 µM | 
9 | CCOC(=O)c1cc2c(nc1C)sc1c(N)ncnc12 | 1 µM | > 20 ×10⁻⁶ cm/s | < 30 µg/mL | 10 µM | 

Further lines, with some results ahead:

Row | Ki [1] | Papp [2] | solubility [3] | IC50 [4] | Compound | further results
10 | 0.001 µM | > 20 ×10⁻⁶ cm/s | < 30 µg/mL | 0.01 µM | CCc1c(C)nc2sc3c(N)ncnc3c2c1C | 
11 | 0.003 µM | > 20 ×10⁻⁶ cm/s | < 30 µg/mL | 0.03 µM | Cc1nc2sc3c(N)ncnc3c2c2c1CCC2 | 
12 | 0.0005 µM | > 20 ×10⁻⁶ cm/s | < 30 µg/mL | 0.005 µM | Cc1nc2sc3c(N)ncnc3c2c2c1CCCC2 | 
13 | 0.002 µM | > 20 ×10⁻⁶ cm/s | < 30 µg/mL | 0.02 µM | C=CCc1c(C)nc2sc3c(N)ncnc3c2c1C | Ki [5]: > 5 µM; Ki [6]: > 5 µM; Ki [7]: > 5 µM; Ki [8]: > 5 µM; Ki [9]: 1.1 µM; Ki [10]: > 5 µM; Ki [11]: > 5 µM; Ki [12]: > 5 µM; Ki [13]: > 5 µM; Ki [14]: > 5 µM; Ki (Ephrin type-B receptor 3): > 5 µM; Activity [15]: Active; IC50 (HCT-116): 8.3 µM; IC50 (RKO): 6.6 µM; IC50 (SW480): 9.6 µM
14 | 0.004 µM | > 20 ×10⁻⁶ cm/s | < 30 µg/mL | 0.04 µM | Cc1nc2sc3c(N)ncnc3c2c(C)c1C | 
15 | 0.005 µM | > 20 ×10⁻⁶ cm/s | < 30 µg/mL | 0.05 µM | Cc1c2c(nc3sc4c(N)ncnc4c13)CCC2 | 
16 | 0.002 µM | > 20 ×10⁻⁶ cm/s | < 30 µg/mL | 0.02 µM | Cc1c2c(nc3sc4c(N)ncnc4c13)CCCC2 | 
